Compound activity as filed in PubChem BioAssay.
Most compounds without a hit are left out; they make up all but 3.3% or so of the library.
SENP8 block-1 – blocks the human protease SENP8; Q96LD8; inhibition, % at 10 µM; 330,000 tested, 1.2% active; purified SENP8, Z-RLRGG-aminoluciferin cleavage, luminescence; in the data active means inhibition above about 50%
Target sequence (Q96LD8 whole entry, looked up): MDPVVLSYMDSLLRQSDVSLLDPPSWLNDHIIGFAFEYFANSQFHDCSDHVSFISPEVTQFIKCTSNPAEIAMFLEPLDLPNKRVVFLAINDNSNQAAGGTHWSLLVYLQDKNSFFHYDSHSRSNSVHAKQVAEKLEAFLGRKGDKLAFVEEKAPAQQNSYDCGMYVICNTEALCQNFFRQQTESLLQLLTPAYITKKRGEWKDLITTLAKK
SENP7 inh – inhibitors of human SENP7 protease; Q9BQF6; recombinant SENP7, Z-RLRGG-aminoluciferin luminescence, 40 min; inhibition, % at 5 µM; 330,000 tested, 1.5% active;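 active means inhibition above about 50% at the single test dose, limit read from the data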;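 further: plate controls were DMSO with enzyme for no effect and no enzyme buffer wells for full effect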
Target sequence (Q9BQF6 706-1050 limits assumed): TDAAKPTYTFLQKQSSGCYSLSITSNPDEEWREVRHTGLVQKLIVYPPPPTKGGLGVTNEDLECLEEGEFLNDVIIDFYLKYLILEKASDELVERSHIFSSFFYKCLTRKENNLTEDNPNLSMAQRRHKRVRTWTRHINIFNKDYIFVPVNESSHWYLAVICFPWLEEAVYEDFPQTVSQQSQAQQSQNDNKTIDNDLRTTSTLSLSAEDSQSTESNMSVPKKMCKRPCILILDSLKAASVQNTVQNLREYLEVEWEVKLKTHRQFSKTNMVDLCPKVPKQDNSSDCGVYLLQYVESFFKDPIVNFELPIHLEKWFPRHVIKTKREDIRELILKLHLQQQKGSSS
CendR NRP1 mod – NRP-1/CendR interaction modulation; O14786; FAM-RPARPAR peptide binding to NRP-1, fluorescence polarization; inhibition, % at 25 µM; 360,000 tested, 0.85% active;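 active means inhibition or corrected inhibition above about 18%, plus a signal ratio from 0.5 to 1.5, limit read from the data, passing the limit was not always enough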
SENP8 block-2 – inhibitors of human SENP8 protease; Q96LD8; inhibition, % at 20 µM; recombinant SENP8, Nedd8 substrate fluorescence; 360,000 tested, 0.64% active; in the data active means inhibition mostly above about 40%, no sharp cut-off; inactive means mostly below about 27%
SENP1 FRET inh – blocks the human SENP1 SUMO protease catalytic domain. Q9P0U3. inhibition, % at 10 µM. 360,000 tested, 0.21% active. AID 624204. recombinant SENP1 catalytic domain, CyPet-SUMO1-YPet FRET cleavage;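 active means inhibition at least 30% at 10 µM, raw YFP signal under a set limit, fluorescence ratio 0.5 to 1.5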;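 further: 0% = enzyme with DMSO and 100% = no enzyme wells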
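material = recombinant human SENP1 catalytic domain, His6-tagged | quantity = 20 pM enzyme | reagent = 25 nM SUMO1 FRET substrate | compound dosing = 10 µM single point, 0.5% DMSO | timing = 50 min enzyme reaction, room temperature, light-protected | detection = FRET, CFP and YFP emission | control set = no-enzyme low, enzyme-DMSO high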
SENP6 block – blocks the human protease SENP6; Q9GZR1; Recombinant SENP6 catalytic domain, aminoluciferin luminescence; inhibition, % at 10 µM; 330,000 tested, 1.8% active; AID 2599;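 active means inhibition above about 50% at the single tested dose, limit read from the data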;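 further: plate controls were DMSO wells with enzyme for no effect and DMSO wells lacking enzyme for full effect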
SENP8 confirm – human SENP8 inhibition, confirmed; AID 488912; Recombinant SENP8, Z-RLRGG-aminoluciferin luminescence, 60 min; 6,200 tested, 40% active; shares compounds with SENP7 inh; inhibition, % at 12.5 µM;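 active means mean inhibition across replicates above about 50%, limit read from the data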
SENP6 conf – human SENP6 inhibition, confirmed; recombinant SENP6, Z-RLRGG-aminoluciferin luminescence; 6,200 tested, 58% active; shares compounds with SENP7 inh; inhibition, % at 12.5 µM
SENP7 confirm – confirmation of human SENP7 protease inhibitors. recombinant SENP7, Z-RLRGG-aminoluciferin luminescence, 40 min. shares compounds with SENP7 inh. 6,200 tested, 69% active. inhibition, % at 12.5 µM. AID 488917
Casp3 select – selectivity test for SENP inhibitors: human caspase-3 inhibition. shares compounds with SENP7 inh. purified caspase-3, Z-DEVD-aminoluciferin luminescence, 60 min. AID 488918. inhibition, % at 12.5 µM. 6,200 tested, 60% active;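 active means mean inhibition above about 50%, limit read from the data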;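 further: plate controls were enzyme with DMSO for no effect and wells without caspase-3 for full effect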
Luc interf – interferes with luciferase luminescence in SENP counter-screen; shares compounds with SENP7 inh; Pre-incubated SENP8/Z-RLRGG-aminoluciferin, luciferase luminescence interference; inhibition, % at 12.5 µM; 6,200 tested, 39% active; AID 488919;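 active means mean inhibition above about 50% when retested at one dose, limit read from the data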;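 further: plate controls were DMSO wells with completed reaction for no effect and substrate without enzyme for full effect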
The depositor's hits bear a star.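 How the source made its calls, unless noted: active means mean inhibition above about 50% in the one-dose retest (limit read from the data); inactive means the rest.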

What do the screens show for `ON=C1C2CC=C(c3ccccc3)C1CCC2` (stereo unspecified)?
CendR NRP1 mod: -3; SENP8 block-2: 15; SENP1 FRET inh: 0

Results for O=C(CN(Cc1ccco1)Cc1ccco1)Nc1cc(S(=O)(=O)N2CCCCC2)ccc1Cl ?
SENP8 block-1: -5; SENP7 inh: -9; CendR NRP1 mod: -8; SENP8 block-2: 2; SENP1 FRET inh: -3; SENP6 block: -17

Results for Clc1ccc(-c2nc3n(n2)Cc2ccccc2-3)cc1 ?
SENP8 block-1: 87*; SENP7 inh: 99*; CendR NRP1 mod: 3; SENP8 block-2: 20; SENP1 FRET inh: -1; SENP6 block: 63*; SENP8 confirm: -20; SENP6 conf: 11; SENP7 confirm: 26; Casp3 select: 30; Luc interf: 2

What do the screens show for `CCOC(=O)c1ccc(Nc2nc(N)c3cc(OC)c(OC)cc3n2)cc1`?
SENP8 block-1: 73*; SENP7 inh: 97*; CendR NRP1 mod: 4; SENP8 block-2: -286; SENP1 FRET inh: 2; SENP6 block: 76*; SENP8 confirm: 66*; SENP6 conf: 78*; SENP7 confirm: 95*; Casp3 select: 58*; Luc interf: 64*

How did O=c1cc(CO)oc(C(Nc2ccccn2)c2ccc(F)cc2)c1O (stereo unspecified) do in these assays?
SENP8 block-1: 5; SENP7 inh: 3; CendR NRP1 mod: 6; SENP8 block-2: 20; SENP1 FRET inh: 6; SENP6 block: 4

Results for CO[C@H]1CN(C)C(=O)c2ccc(NC(=O)C3CCC3)cc2OC[C@H](C)N(Cc2ccccn2)C[C@@H]1C ?
CendR NRP1 mod: -8; SENP8 block-2: 20; SENP1 FRET inh: 2

How did CSc1nnc(NC(=O)c2ccc(S(=O)(=O)N(C)C)cc2)s1 do in these assays?
SENP8 block-1: 41; SENP7 inh: 51*; CendR NRP1 mod: -3; SENP8 block-2: -5; SENP1 FRET inh: 2; SENP6 block: 22; SENP8 confirm: 16; SENP6 conf: 14; SENP7 confirm: 13; Casp3 select: 32; Luc interf: 6

What do the screens show for `Cc1ccc(-c2csc(NC(=O)COC(=O)c3cccc(S(=O)(=O)N4CCOCC4)c3)n2)cc1`?
SENP8 block-1: 0; SENP7 inh: 36; SENP6 block: 51*; SENP8 confirm: 52*; SENP6 conf: 51*; SENP7 confirm: 83*; Casp3 select: 70*; Luc interf: 53*

What do the screens show for `Cc1ccc(-c2cc(-c3ccccc3)no2)cc1`?
SENP8 block-1: 92*; SENP7 inh: 98*; CendR NRP1 mod: 2; SENP8 block-2: 12; SENP1 FRET inh: -2; SENP6 block: 97*; SENP8 confirm: -23; SENP6 conf: 29; SENP7 confirm: 71*; Casp3 select: 26; Luc interf: 24

How did COc1ccc(NC(=O)c2cc(-c3cc(F)ccc3OC(C)C)n[nH]2)cc1OC do in these assays?
CendR NRP1 mod: -3; SENP8 block-2: 22; SENP1 FRET inh: 7

What do the screens show for `O=C(N/C=C/c1ccccc1)c1ccccc1`?
SENP8 block-1: 58*; SENP7 inh: 41; CendR NRP1 mod: 19; SENP8 block-2: -16; SENP1 FRET inh: -1; SENP6 block: 71*; SENP8 confirm: -6; SENP6 conf: 46; SENP7 confirm: 82*; Casp3 select: 63*; Luc interf: 36

Results for CC(C)(C)C(=O)N1CCN(c2ncnc3scc(-c4ccccc4)c23)CC1 ?
SENP8 block-1: -1; SENP7 inh: 5; CendR NRP1 mod: 0; SENP8 block-2: 6; SENP1 FRET inh: -2; SENP6 block: -13

How did O=C(Nc1cccc(-c2ccc(N3CCCCC3)nn2)c1)c1ccco1 do in these assays?
SENP8 block-1: 54*; SENP7 inh: 73*; CendR NRP1 mod: 3; SENP8 block-2: -11; SENP1 FRET inh: -1; SENP6 block: 76*; SENP8 confirm: 77*; SENP6 conf: 74*; SENP7 confirm: 91*; Casp3 select: 75*; Luc interf: 72*

How did Cc1c(C(=O)NC2=NCCS2)oc2ccccc12 do in these assays?
SENP8 block-1: 70*; SENP7 inh: 86*; CendR NRP1 mod: 6; SENP8 block-2: 11; SENP1 FRET inh: -1; SENP6 block: 86*; SENP8 confirm: 81*; SENP6 conf: 83*; SENP7 confirm: 98*; Casp3 select: 93*; Luc interf: 87*

How did COc1ccc(NC(=O)COC(=O)c2ccc(S(=O)(=O)N3CCCCC3)cc2)c(OC)c1 do in these assays?
CendR NRP1 mod: 5; SENP8 block-2: 10; SENP1 FRET inh: 3

What do the screens show for `c1ccc2cc(OCc3nc4ccccc4[nH]3)ccc2c1`?
SENP8 block-1: 80*; SENP7 inh: 77*; CendR NRP1 mod: 8; SENP8 block-2: 5; SENP1 FRET inh: 1; SENP6 block: 87*; SENP8 confirm: 47; SENP6 conf: 68*; SENP7 confirm: 95*; Casp3 select: 66*; Luc interf: 40

What do the screens show for `Cc1c(N=Cc2nc3ccccc3[nH]2)c(=O)n(-c2ccccc2)n1C`?
SENP8 block-1: 16; SENP7 inh: 1; CendR NRP1 mod: 16; SENP8 block-2: 22; SENP1 FRET inh: -1; SENP6 block: -5

Results for COc1ccccc1NC1=C(C)C(=O)CC1 ?
SENP8 block-1: -7; SENP7 inh: -12; CendR NRP1 mod: 10; SENP8 block-2: 13; SENP1 FRET inh: 2; SENP6 block: -15

What do the screens show for `O=C(NCC(=O)N1CCN(c2ccc([N+](=O)[O-])cc2)CC1)c1ccco1`?
SENP8 block-1: -10; SENP7 inh: -1; CendR NRP1 mod: -10; SENP8 block-2: 16; SENP1 FRET inh: 2; SENP6 block: -11

What do the screens show for `COC(=O)[C@]12CCCCC=C1N(Cc1ccccc1)C(=O)[C@H](CC(=O)NCC13CC4CC(CC(C4)C1)C3)C2`?
CendR NRP1 mod: 16; SENP8 block-2: 16; SENP1 FRET inh: 1

How did Cc1nc2oc3ccccc3c(=O)c2cc1C(=O)O do in these assays?
SENP8 block-1: -4; SENP7 inh: -7; CendR NRP1 mod: -9; SENP8 block-2: -1; SENP1 FRET inh: 7; SENP6 block: 7

Results for N/C(=N\OC(=O)C1CCCCC1)c1ccccn1 ?
SENP8 block-1: 46; SENP7 inh: 68*; CendR NRP1 mod: -3; SENP8 block-2: 15; SENP1 FRET inh: 2; SENP6 block: 67*; SENP8 confirm: 61*; SENP6 conf: 60*; SENP7 confirm: 87*; Casp3 select: 89*; Luc interf: 67*
